Holding throughout (format): functional, Oryctolagus cuniculus, Platelet
A short description of assay [1]: Antiplatelet aggregation activity in arachidonic acid-induced rabbit platelets assessed as aggregation at 100 ug/ml. The procedure, abridged:
(§1)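 Platelets preincubated 3 min at 37° with test agent (100 µg/ml) or 0.5% DMSO as control, then challenged with an inducer: ADP 20 µM, PAF 2 ng/ml, arachidonic acid 100 µM, collagen 10 µg/ml. Percent aggregation reported as means ± S.E.M., n = 3–6, compared against the respective control.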

The nature of assay [2]: Antiplatelet aggregation activity in collagen-induced rabbit platelets assessed as aggregation at 100 ug/ml. The procedure, abridged:
as §1

Assay [3] is described as follows: Antiplatelet aggregation activity in PAF-induced rabbit platelets assessed as aggregation at 100 ug/ml. An outline of the steps:
as §1

The nature of assay [4]: Antiplatelet aggregation activity in ADP-induced rabbit platelets assessed as aggregation at 100 ug/ml. An outline of the steps: as §1

Molecules are shown by their SMILES.

Regarding `CC(C)=CC(=O)O[C@H]1c2c(ccc3ccc(=O)oc23)OC(C)(C)[C@H]1OC(=O)CC(C)C` (relative stereo), the Activity in assay [1] came to 76.3%; in assay [2], 75.7%; in assay [3], 57.4%; in assay [4], 64%.
On the same counts, the results for `CC(C)CC(=O)O[C@H]1c2c(ccc3ccc(=O)oc23)OC(C)(C)[C@H]1OC(=O)CC(C)C` are 49.8%, 39.3%, 0% and 8.8%.
For `CC(C)=CC(=O)O[C@H]1c2c(ccc3ccc(=O)oc23)OC(C)(C)[C@H]1OC(=O)C=C(C)C` (relative stereo), the Activity is given as 43.6% in assay [1], 72.3% in assay [2], 73.2% in assay [3] and 61.7% in assay [4].

For the origin of these results see ChEMBL document CHEMBL1149745, “An antiplatelet aggregation principle and X-ray structural analysis of cis-khellactone diester from Peucedanum japonicum” (1992).
